Rows were chosen to be rich in hits. Some 2.9% of all compounds tested hit in one or more screens of this group.
PRMT1 inh = blocks human protein arginine methyltransferase 1. inhibition, % at 2.79 µM. recombinant PRMT1, activity-based probe fluorescence polarization. 370,000 tested, 1.3% active. AID 652257;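 active = inhibition above about 21% made by adding two undisclosed values, limit read from the data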
TCR-CD3 inh = human TCR-CD3 binding inhibition; TAMRA-labeled TCR probe fluorescence, biochemical; inhibition, % at 9.4 µM; 360,000 tested, 0.37% active; in the data active = inhibition above about 19%;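 note: recombinant mutant TCR 2C K166C tagged with TAMRA read by polarization; 0% = receptor in buffer alone and 100% = receptor with positive control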
SIAE primary = blocks human sialic acid acetylesterase; Q9HAT2; SIAE FP-Rh probe binding, fluorescence polarization; inhibition, % at 9.66 µM; 370,000 tested, 0.69% active; AID 1053197;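 active = inhibition above a cutoff: mean of compounds within the control limits plus 3 SD of those, cut at about 17% in these data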;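 note: 0% = plate median of compound wells and 100% = probe without SIAE protein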
PAD4 inh = inhibitors of human PAD4. inhibition, % at 6.36 µM. 330,000 tested, 0.41% active. recombinant PAD4, RCA probe fluorescence polarization. Q9UM07. AID 485272;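 active = percent inhibition above a cutoff equal to the mean of all tested compounds plus 3 SD, cut at about 15% in these data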;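 note: 0% = PAD4 with RCA probe and DMSO and 100% = probe without PAD4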
HTRA1 inhibitor = blocks human HTRA1 serine peptidase. Q92743. recombinant HTRA1, FP-rhodamine activity-based probe, fluorescence polarization. inhibition, % at 5.96 µM. 340,000 tested, 0.5% active. AID 504803; in the data active = inhibition above about 36%;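 note: 0% = enzyme with DMSO and 100% = wells lacking enzyme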
mABHD4 FP = inhibitors of mouse ABHD4; purified mABHD4, FP-Rh probe fluorescence polarization; inhibition, % at 8.92 µM; 370,000 tested, 0.54% active; AID 720543;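 active = inhibition exceeding the mean over every tested compound plus 3 SD, cut at about 30% in these data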;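 note: 0% = plate median of compound wells and 100% = S159A mutant with DMSO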
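system = mouse ABHD4 enzyme, wild type | medium = HEPES pH 7.0, NaCl, Pluronic buffer | also added = FP-Rh probe | incubation = Enzyme–compound pre-incubation 45 min, then probe 60 min, both 25 °C | technique = fluorescence polarization, excitation 525 nm, emission 598 nm, BODIPY TMR filters | controls = S159A mutant high control, sample median low control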
PAD4 confirm = PAD4 (human) inhibition, confirmed; AID 488796; 1,200 tested, 28% active; inhibition, % at 6.36 µM; recombinant PAD4, RCA probe fluorescence polarization; shares compounds with PAD4 inh;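 active = mean inhibition across replicates above the hit cutoff set by the earlier primary screen, cut at about 15% in these data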;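 note: inhibitors block active-site labeling by the probe so polarization falls; 0% = PAD4 with probe and DMSO and 100% = probe without PAD4 enzyme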
* = called active by the depositor; · = no result shown.

SMILES	PRMT1 inh	TCR-CD3 inh	SIAE primary	PAD4 inh	HTRA1 inhibitor	mABHD4 FP	PAD4 confirm
COc1ccc(C)cc1Nc1n[n+](C)c(-c2c3ccccc3cc3ccccc23)s1	3	7	3	51*	-15	9	10
O=C(c1ccccc1)N1CCC2CCN(S(=O)(=O)c3ccccc3)CC21 (stereo not given)	-8	-2	3	·	·	-9	·
CCn1nnnc1SCC(=O)N(C)C1CCS(=O)(=O)C1 (stereo not given)	-3	5	6	16*	-3	-2	-4
COc1cccc(/C=C2\CC3(OC(=O)c4ccccc4)CCCN2C3)c1 (stereo not given)	-4	·	4	·	·	1	·
CC(C)c1cccc(C(C)C)c1NC(=O)CN1C(=O)NC2(CCCCCCC2)C1=O	0	2	-1	18*	2	0	8
CN(Cc1ccccc1)C(=O)OCc1cn(Cc2ccccc2Cl)nn1	-9	·	0	·	·	2	·
Cc1sc(NC(=O)CSC2=NCCS2)nc1-c1ccccc1	4	-5	-9	19*	-25	-8	17*
N#Cc1cccc(NC(=O)OCCN2C(=O)CCC23CCC(c2ccc(Cl)cc2)CC3)c1 (stereo not given)	-2	·	-1	·	·	1	·
O=C(CCn1nnc(-c2cccs2)n1)N1CCCCC1	-1	·	7	·	·	-3	·
CCOC(=O)[C@]12CCCCC/C=C\1N(CCc1ccc(Cl)cc1)C(=O)[C@H]2CC(=O)NCc1cccc(C(F)(F)F)c1	1	·	-7	·	·	-13	·
Cc1[nH][nH]c(=O)c1N=Nc1ccccc1Cl	2	-2	-1	0	4	-4	·
COC(=O)CN1C(=O)N/C(=C/c2ccc(C)o2)C1=O	56*	8	3	16*	9	8	2
COc1ccccc1C1CC(c2ccc(NS(C)(=O)=O)cc2)=NN1C(=O)c1ccccc1 (stereo not given)	-1	3	-2	-2	-5	-4	·
CCCCNC(=O)NC1CCN(CC(=O)Nc2ccc3c(c2)OCCO3)CC1	8	·	0	·	·	-6	·
COc1ccc(CCNC(=O)COc2nsnc2N2CCOCC2)cc1OC	0	3	-5	44*	2	1	-3
COc1ccc(NC(=O)c2cc3ccccc3cc2OC)cc1	0	3	-9	0	-18	3	·
COc1ccc(N2C(=O)CSC23C(=O)N2CCCc4cccc3c42)cc1 (stereo not given)	1	-6	-2	22*	1	-1	21*
COc1cc(O)c(C(CC(=O)N2CCC(C)CC2)c2ccc3c(c2)OCO3)c(OC)c1 (stereo not given)	4	·	4	·	·	0	·
Cc1cc(Br)cc(C=Nc2ccc(N3CCOCC3)cc2)c1O	0	3	9	19*	11	6	1
Cc1ccc([C@H](C)NC(=O)C2=C(N)N(S(=O)(=O)c3ccc(C)cc3)C(C(=O)c3ccccc3)C2c2ccccc2Cl)cc1 (stereo not given in full)	3	·	-7	·	·	-12	·
Cc1nn(-c2ccccc2)c2c1C(c1ccccc1)C(C#N)=C(N)O2 (stereo not given)	-1	5	8	61*	11	29	14
O=C(CN1CCOCC1)Nc1nc2ccc(Br)cc2s1	39*	-3	5	17*	-9	-4	9
COc1cc(Cl)c(NC2=CC(=O)C(=O)c3ccccc32)c(OC)c1	0	3	3	41*	10	10	52*
Cc1cc2c(cc1C)N(C(=O)CSc1nncn1C)C(C)(C)c1ssc(=S)c1-2	9	1	12	33*	17	27	33*
Cc1ccc(S(=O)(=O)N2CCCC(C(=O)Nc3c(C)n(C)n(-c4ccccc4)c3=O)C2)cc1 (stereo not given)	2	·	0	·	·	-1	·
CN(c1ccc(C(=O)NCC2CCCO2)cc1)S(C)(=O)=O (stereo not given)	-2	8	0	15*	5	-5	2
O=C(Cn1sc2ccccc2c1=O)NC12CC3CC(CC(C3)C1)C2	·	·	·	16*	3	·	30*
CCCS(=O)(=O)c1cn2cccc(N)c2c1S(=O)(=O)CCC	33*	14	9	18*	10	16	7
CCC(=O)Nc1ccccc1Sc1ncnc2scc(-c3ccccc3)c12	3	-1	3	21*	-3	-6	9

Source: PubChem
